Bioassay records (PubChem)
M1 ag: M1 muscarinic receptor agonists, primary screen, CHO-M1 cells, Fluo-4 calcium, agonist mode. Muscarinic acetylcholine receptor M1. Fluo-4 calcium fluorescence; active compounds read high. B-score at 10 µM. 64,000 tested, 3% active. AID 626, 2007;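 active = fluorescence rise, raw or as B-score row- and column-corrected plate score, outside the 99.7% band of its plate's samples, either direction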
AP complement: alternative complement pathway inhibitors, primary screen, biochemical, ELISA, human serum, orthogonally pooled compounds; AID 1235, 2008; 62,000 tested, 0.08% active; inhibition, % at 5 µM; LPS-coated ELISA, C3 deposition; tested in compound mixtures;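 active = inhibition above 30% in each of the two pooled mixtures holding the compound, so the lower value exceeds 30%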;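 also: 0% = serum in Mg-EGTA without compound and 100% = EDTA serum blank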
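Test system: human serum alternative complement pathway, C3 deposition on LPS-coated wells; also added: Plate-bound LPS; doses: 5 µM per compound in ten-compound mixtures; schedule: 1 h at 37 °C; detection: Anti-C3 ELISA, OD 450 nm; evaluation: percent inhibition of C3 deposition onto LPS; repeats: two pool placements per compound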
M1 antagonist: antagonists of rat M1 muscarinic receptor; CHO-M1 cells, Fluo-4 calcium, ACh EC80 antagonist mode; active compounds read low; 64,000 tested, 3.4% active; B-score at 10 µM; Muscarinic acetylcholine receptor M1 (Rattus norvegicus), P08482;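 active = calcium fluorescence response, raw or row-and-column corrected B-score, differing from the plate sample mean either way at a set confidence level, mostly lower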
D1 allo mod: D1 CRE-luciferase signal change, two-sided – cell-based, HEK293 D1, dopamine EC30, D1 allosteric modulator project, primary screen; D(1A) dopamine receptor (Homo sapiens), P21728; dopamine EC30 potentiation; actives deviate in either direction; B-score at 10 µM; 58,000 tested, 5.9% active;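 active = luminescence count or its row- and column-corrected plate score outside the 99.7% band of the plate's sample wells, on either side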
Target sequence (P21728 whole entry, looked up): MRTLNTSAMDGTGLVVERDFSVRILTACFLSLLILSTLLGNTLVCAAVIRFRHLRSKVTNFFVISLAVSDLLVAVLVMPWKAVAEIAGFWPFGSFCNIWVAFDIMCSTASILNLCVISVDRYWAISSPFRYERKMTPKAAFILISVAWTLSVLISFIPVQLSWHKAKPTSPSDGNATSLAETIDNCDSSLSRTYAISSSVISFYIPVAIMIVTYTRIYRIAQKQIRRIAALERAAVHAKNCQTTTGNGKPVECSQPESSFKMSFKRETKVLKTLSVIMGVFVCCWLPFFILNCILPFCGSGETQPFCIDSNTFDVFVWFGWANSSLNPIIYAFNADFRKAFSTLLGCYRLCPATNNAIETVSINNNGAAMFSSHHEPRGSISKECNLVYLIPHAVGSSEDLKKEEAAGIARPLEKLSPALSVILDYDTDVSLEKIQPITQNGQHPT
mHtt clearance: clearance of mutant huntingtin inclusions, primary screen, imaging, HeLa Exon1htt(103Q)mCFP, confocal imaging; aggregate imaging; zero = plate's median compound well; inhibition, % at 1.5 µM; 47,000 tested, 0.42% active;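 active = inhibition of aggregate fluorescence above about 70%, also judged a hit by eye on the cell image, limit read from the data, passing the limit was not always enough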;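 also: cells exposed to compound for three days before fixation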
D1 PAM confirm: D1 receptor positive allosteric modulators, retest, confirmation, cell-based, HEK293 D1, CRE-luciferase, duplicate. 2,200 tested, 88% active. AID 642, 2007. dopamine EC30 potentiation; active compounds read high. luminescence at 10 µM. shares compounds with D1 allo mod;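 active = luminescence in either of two replicates above the same-plate mean plus 3 SD of the low-dose dopamine control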
D1 no dopamine: D1 receptor agonism without dopamine, confirmation, mechanism study for D1 allosteric modulator project, cell-based, HEK293 D1, CRE-luciferase, secondary assay 1. shares compounds with D1 allo mod. luminescence, no dopamine; active compounds read high. luminescence at 10 µM. 1,900 tested, 0.8% active; in the data active = luminescence above about 3900
Isoprot counter: counter-screen for D1 modulators: isoproterenol response in HEK293 cells; HEK293 D1 CRE-luciferase, isoproterenol EC30 counter-screen; calls only at 10 µM; 2,200 tested, 63% active; shares compounds with D1 allo mod;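 active = luminescence in either replicate above plate mean of wells with a partly effective reference agonist dose plus 3 SD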;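 also: isoproterenol raises cAMP through native beta-adrenoceptor Gs so signal bypasses D1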
* hit, by the source's call; i = inactive; ? = inconclusive; / = no result shown; + = active, no number. The list is not random: actives were taken first. Their share in the collection is about 9%.

SMILES	M1 ag	AP complement	M1 antagonist	D1 allo mod	mHtt clearance	D1 PAM confirm	D1 no dopamine	Isoprot counter
Cc1noc(C)c1CSc1nnc2scc(-c3ccccc3)n12	-0.208	14.3	0.639	10.5*	-40.5	13660*	1688	+
Cc1noc(C)c1CSc1nnc(-c2ccccc2)n1Cc1ccco1	-0.565	5.8	-0.448	4.73*	/	5096	1396	i
C/C=C/CSc1nc2c(c(=O)[nH]c(=O)n2C)n1C(C)C	-0.252	-5.1	-0.541	5.97*	/	12796*	1768	+
Cc1onc(-c2ccccc2Cl)c1C(=O)NCc1ccccn1	-0.0644	-12.4	-0.175	0.948	/	/	/	/
CCOC(=O)c1c(C)noc1CP(=O)(c1ccccc1)c1ccccc1	/	9.1	/	/	-52.2	/	/	/
Cn1c(C(=O)N(Cc2ccccc2)Cc2cccs2)cc2sccc21	0.691	-3.5	-1.13	-0.183	51.9	/	/	/
CCCn1c2c(c(O)c(C(=O)NC)c1=O)CCCC2	-0.261	4.5	0.117	4.59*	-19.6	9448*	1536	i
COc1cccc(-c2cc(C(=O)N3CCN(c4ncccn4)CC3)c3ccccc3n2)c1	3.06	1.7	-1.87	0.0716	/	/	/	/
CCOC(=O)c1cnc(-n2nc(C)cc2C)nc1Nc1cccc(C(=O)O)c1	0.172	0.2	0.0228	4.34*	27.4	9100*	1376	i
CC(C)Cn1c(SCC#N)nc2ccccc2c1=O	/	7.2	/	8.59*	/	15244*	1668	+
COc1ccc(-c2noc(CN(C(=O)c3ccc(OC(C)=O)cc3)C(C)C)n2)cc1OC	-0.176	14.4	-0.464	3.88*	14.8	7848*	1480	+
COC(=O)COC(=O)CC(CC(N)=O)c1ccccc1 (centres undefined)	0.385	9.6	0.0787	0.363	-89.0	/	/	/
CC(=O)NC1(C(F)(F)F)C(=O)Nc2c1c(=O)n(C)c(=O)n2C (centres undefined)	0.263	/	0.223	-0.108	30.3	/	/	/
CCOC(=O)c1sc(NC(=O)CN2CCCC2)c(C(=O)OCC)c1C	0.432	0.8	0.863	0.629	-75.2	/	/	/
CS(=O)(=O)N(CC(=O)NCc1ccccn1)Cc1ccc(Cl)cc1	1.04	0.5	0.0722	0.0946	48.8	/	/	/
CCCCN(CC)C(=O)c1ccc(Cl)c(Cl)c1	1.56	6.8	-0.83	3.77*	-31.5	7124*	1704	i
CCOC(=O)c1nnn(-c2nonc2N)c1-c1ccc(OC)cc1	-0.277	22.2	-1.05	10.7*	/	22732*	1492	+
COC(=O)c1c(NC(=O)Cc2cccs2)sc(C(=O)N2CCCCC2)c1C	0.533	-3.7	-0.292	7.28*	-8.2	25076*	1708	+
O=C(CSc1nc(-c2ccc(F)cc2)cs1)N1CCc2ccccc21	/	/	/	/	-50.4	/	/	/
COc1ccc(S(=O)(=O)N2CCc3ccccc32)cc1C(=O)OCc1nnc(-c2ccccc2)o1	-0.215	13.9	1.73	3.19*	-16.5	7576*	1476	+
CN(C)c1ccc(C(c2nnnn2CCOC(=O)Nc2ccc(Cl)cc2)N2CCOCC2)cc1 (centres undefined)	-0.106	9.4	-0.514	-0.816	13.5	/	/	/
Cc1ccc(-c2nc3ccccn3c2NC(=O)c2ccco2)cc1	/	/	/	/	-42.5	/	/	/
c1coc(-c2nc3ccccc3nc2-c2ccco2)c1	0.274	13.5	0.127	6.73*	/	14092*	/	+
COc1cccc(-c2nnc3sc(C4CCCCC4)nn23)c1	-0.512	5.9	1.03	5.46*	/	12024*	1460	+
COCCn1c(SCc2c(F)cccc2Cl)nc2c1c(=O)[nH]c(=O)n2C	0.179	4.2	0.0236	1.32	15.1	/	/	/
SMILES	M1 ag	AP complement	M1 antagonist	D1 allo mod	mHtt clearance	D1 PAM confirm	D1 no dopamine	Isoprot counter
C=CCOC(=O)C1=C(C)NC(=O)NC1c1cn(-c2ccccc2)nc1-c1cccs1 (centres undefined)	-0.221	5.8	-1.5	2.09	-55.4	/	/	/
CCCCc1nc(NCC2CCCO2)c(C#N)c2c1COC(C)(C)C2 (centres undefined)	0.248	/	-0.162	/	-27.6	/	/	/
CCc1nc(SCC(N)=O)c2c(=O)n(C)c(=O)n(C)c2n1	0.428	15.0	-0.0957	0.194	?	/	/	/
Cc1ccc(NC(=O)C2(N(CC(C)C)C(=O)Cn3nnnc3N)CCCCC2)cc1	/	-0.8	/	5.42*	/	5068	/	i
Cc1nc(NC2=NCN(CCc3ccccc3)CN2)nc2c(C)cccc12	0.0347	5.1	-0.845	0.351	17.9	/	/	/
COc1ccc(Cc2nnc(-c3cccc(C)c3)o2)cc1OC	-1.93	11.5	0.16	4.34*	/	13948*	1620	+
C/C=C/CSc1nc2c(c(=O)[nH]c(=O)n2C)n1Cc1ccc(C)cc1	0.00117	-5.2	0.175	19.6*	39.8	16484*	1496	+
COc1ccc(C)cc1S(=O)(=O)N1CCCCC1	-0.368	4.6	-0.1	-0.0808	-3.8	/	/	/
CCOC(=O)c1c(/N=C/N(C)C)sc(C(=O)OC)c1C	-0.333	8.4	0.371	3.7*	-12.2	8988*	/	+
O=C(c1ccccc1)c1cnc(Nc2ccccc2Cl)s1	/	/	/	/	51.9	/	/	/
Nc1nc2n(n1)C(c1cccc(Br)c1)CC(c1ccc(F)cc1)N2 (centres undefined)	-0.927	2.1	-0.312	14.3*	60.0	13072*	1584	+
O=C(Nc1ccc(N2CCN(C(=O)c3ccco3)CC2)c(Cl)c1)c1cc2ccccc2o1	/	22.9	/	-1.14	19.2	/	/	/
CC(Sc1cccc(C(F)(F)F)c1)C(=O)NC(N)=O (centres undefined)	-0.428	13.1	-0.519	/	/	/	/	/
COc1cccc(C(=O)Nc2ncc3c(n2)CC(C)(C)CC3=O)c1	-0.0603	4.4	0.297	-0.348	/	/	/	/
O=C(Nc1ccccc1Cl)N1CCN(c2ccc3nnc(-c4ccccc4)n3n2)CC1	1.52	16.4	-1.03	5.45*	/	14068*	/	+
CCNc1nc(NCC)nc(OCCOC(=O)c2ccccc2)n1	-0.386	-4.0	1.13	6.86*	/	16012*	1704	+
CCOC(=O)c1c(NC(=O)OC)sc(C(=O)N(C)C)c1C	-0.0881	14.5	-0.281	4.1*	-33.0	13484*	1692	+
CCOc1ccc(C(=O)Nc2nnc(C)s2)cc1OCC	-0.23	10.5	0.0909	5.93*	-19.3	13964*	/	+
CC(C#N)On1c(SC(C)C#N)nc2ccccc2c1=O (centres undefined)	0.3	15.2	0.366	4.18*	/	11488*	/	i
